Experimental data from ChEMBL document CHEMBL5724801, “EUbOPEN Chemogenomics Library - Multiplex” (2024).
“And” between values parts separate entries of the source, which are not always exact repeats. Equal entries are not always repeated.

Assays:
HEK-293T = assay: Multiplex assay against HEK293T; type: toxicity, cell-based; settings: human
In short: (§1)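 With compound added, live cells were imaged on a CQ1 microscope at 37°C and 5% CO2; staining with Hoechst33342, BioTracker Green Microtubule Cytoskeleton Dye, MitoTracker Red and Annexin V Alexa Fluor 680 had been done at seeding. The CellPathfinder machine-learning gating scheme split cells into Hoechst high-intensity objects or normal cells, normal cells into healthy, pyknosed or fragmented nuclei, and pyknosed cells into mitotic or apoptotic. The tubulin, mitochondrial-mass and membrane-permeability phenotypes are per cents of healthy-nucleus cells.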

Fibroblast = assay: Multiplex assay against human fibroblast; type: toxicity, cell-based; in short: as §1
[1] = 12 h, 1 µM, compound concentration 1 uM
[2] = 12 h, 10 µM, compound concentration 10 uM
[3] = 24 h, 1 µM, compound concentration 1 uM
[4] = 24 h, 10 µM, compound concentration 10 uM
[5] = 48 h, 1 µM, compound concentration 1 uM
[6] = 48 h, 10 µM, compound concentration 10 uM

Cl.NCCc1ccc(O)c(O)c1 [DOPAMINE HYDROCHLORIDE]
Population Apoptotic (%) (HEK-293T; [1]): 31% and 54%
Population Fragmented Nuclei (%) (HEK-293T; [1]): 6% and 7%
Population Healthy Nuclei (%) (HEK-293T; [1]): 77% and 78%
Population Hoechst High Intensity Objects (%) (HEK-293T; [1]): 10% and 6%
Population Membrane Permeable-Phenotype (%) (HEK-293T; [1]): 0%
Population Mitochondria Different-Phenotype (%) (HEK-293T; [1]): 54% and 58%
Population Mitotic Cells (%) (HEK-293T; [1]): 68% and 46%
Population Normal (%) (HEK-293T; [1]): 89% and 93%
Population Pyknosed Nuclei (%) (HEK-293T; [1]): 16% and 14%
Population Tubulin-Different-Phenotype (%) (HEK-293T; [1]): 36% and 18%
Total Cell Count (HEK-293T; [1]): 324 and 372
Population Apoptotic (%) (HEK-293T; [2]): 46% and 37%
Population Fragmented Nuclei (%) (HEK-293T; [2]): 5%
Population Healthy Nuclei (%) (HEK-293T; [2]): 77% and 83%
Population Hoechst High Intensity Objects (%) (HEK-293T; [2]): 6% and 5%
Population Membrane Permeable-Phenotype (%) (HEK-293T; [2]): 0%
Population Mitochondria Different-Phenotype (%) (HEK-293T; [2]): 57% and 51%
Population Mitotic Cells (%) (HEK-293T; [2]): 53% and 62%
Population Normal (%) (HEK-293T; [2]): 93% and 94%
Population Pyknosed Nuclei (%) (HEK-293T; [2]): 17% and 11%
Population Tubulin-Different-Phenotype (%) (HEK-293T; [2]): 43% and 23%
Total Cell Count (HEK-293T; [2]): 344 and 413
Population Apoptotic (%) (HEK-293T; [3]): 44% and 20%
Population Fragmented Nuclei (%) (HEK-293T; [3]): 9% and 8%
Population Healthy Nuclei (%) (HEK-293T; [3]): 76% and 85%
Population Hoechst High Intensity Objects (%) (HEK-293T; [3]): 4% and 5%
Population Membrane Permeable-Phenotype (%) (HEK-293T; [3]): 1% and 0%
Population Mitochondria Different-Phenotype (%) (HEK-293T; [3]): 40% and 46%
Population Mitotic Cells (%) (HEK-293T; [3]): 55% and 79%
Population Normal (%) (HEK-293T; [3]): 95% and 94%
Population Pyknosed Nuclei (%) (HEK-293T; [3]): 13% and 5%
Population Tubulin-Different-Phenotype (%) (HEK-293T; [3]): 19% and 11%
Total Cell Count (HEK-293T; [3]): 451 and 478
Population Apoptotic (%) (HEK-293T; [4]): 39% and 38%
Population Fragmented Nuclei (%) (HEK-293T; [4]): 7% and 9%
Population Healthy Nuclei (%) (HEK-293T; [4]): 79% and 83%
Population Hoechst High Intensity Objects (%) (HEK-293T; [4]): 5%
Population Membrane Permeable-Phenotype (%) (HEK-293T; [4]): 0%
Population Mitochondria Different-Phenotype (%) (HEK-293T; [4]): 36% and 40%
Population Mitotic Cells (%) (HEK-293T; [4]): 60% and 61%
Population Normal (%) (HEK-293T; [4]): 94%
Population Pyknosed Nuclei (%) (HEK-293T; [4]): 12% and 7%
Population Tubulin-Different-Phenotype (%) (HEK-293T; [4]): 23% and 15%
Total Cell Count (HEK-293T; [4]): 393 and 533
Population Apoptotic (%) (HEK-293T; [5]): 19% and 23%
Population Fragmented Nuclei (%) (HEK-293T; [5]): 14% and 10%
Population Healthy Nuclei (%) (HEK-293T; [5]): 78% and 81%
Population Hoechst High Intensity Objects (%) (HEK-293T; [5]): 4%
Population Membrane Permeable-Phenotype (%) (HEK-293T; [5]): 1% and 0%
Population Mitochondria Different-Phenotype (%) (HEK-293T; [5]): 23% and 20%
Population Mitotic Cells (%) (HEK-293T; [5]): 80% and 76%
Population Normal (%) (HEK-293T; [5]): 95%
Population Pyknosed Nuclei (%) (HEK-293T; [5]): 7%
Population Tubulin-Different-Phenotype (%) (HEK-293T; [5]): 14% and 7%
Total Cell Count (HEK-293T; [5]): 785 and 638
Population Apoptotic (%) (HEK-293T; [6]): 30% and 17%
Population Fragmented Nuclei (%) (HEK-293T; [6]): 14% and 12%
Population Healthy Nuclei (%) (HEK-293T; [6]): 79% and 83%
Population Hoechst High Intensity Objects (%) (HEK-293T; [6]): 3% and 1%
Population Membrane Permeable-Phenotype (%) (HEK-293T; [6]): 0%
Population Mitochondria Different-Phenotype (%) (HEK-293T; [6]): 24% and 17%
Population Mitotic Cells (%) (HEK-293T; [6]): 70% and 82%
Population Normal (%) (HEK-293T; [6]): 96% and 98%
Population Pyknosed Nuclei (%) (HEK-293T; [6]): 6% and 4%
Population Tubulin-Different-Phenotype (%) (HEK-293T; [6]): 13% and 7%
Total Cell Count (HEK-293T; [6]): 660 and 859
Population Apoptotic (%) (Fibroblast; [1]): 42% and 44%
Population Fragmented Nuclei (%) (Fibroblast; [1]): 13% and 34%
Population Healthy Nuclei (%) (Fibroblast; [1]): 63% and 40%
Population Hoechst High Intensity Objects (%) (Fibroblast; [1]): 1%
Population Membrane Permeable-Phenotype (%) (Fibroblast; [1]): 0% and 4%
Population Mitochondria Different-Phenotype (%) (Fibroblast; [1]): 1% and 6%
Population Mitotic Cells (%) (Fibroblast; [1]): 57% and 55%
Population Normal (%) (Fibroblast; [1]): 98%
Population Pyknosed Nuclei (%) (Fibroblast; [1]): 23% and 24%
Population Tubulin-Different-Phenotype (%) (Fibroblast; [1]): 34% and 45%
Total Cell Count (Fibroblast; [1]): 115 and 152
Population Apoptotic (%) (Fibroblast; [2]): 56% and 41%
Population Fragmented Nuclei (%) (Fibroblast; [2]): 14% and 35%
Population Healthy Nuclei (%) (Fibroblast; [2]): 62% and 40%
Population Hoechst High Intensity Objects (%) (Fibroblast; [2]): 3% and 4%
Population Membrane Permeable-Phenotype (%) (Fibroblast; [2]): 0% and 6%
Population Mitochondria Different-Phenotype (%) (Fibroblast; [2]): 3% and 6%
Population Mitotic Cells (%) (Fibroblast; [2]): 43% and 58%
Population Normal (%) (Fibroblast; [2]): 96% and 95%
Population Pyknosed Nuclei (%) (Fibroblast; [2]): 23%
Total Cell Count (Fibroblast; [2]): 135 and 127
Population Apoptotic (%) (Fibroblast; [3]): 55% and 51%
Population Fragmented Nuclei (%) (Fibroblast; [3]): 14% and 34%
Population Healthy Nuclei (%) (Fibroblast; [3]): 69% and 47%
Population Hoechst High Intensity Objects (%) (Fibroblast; [3]): 0% and 2%
Population Membrane Permeable-Phenotype (%) (Fibroblast; [3]): 1% and 7%
Population Mitochondria Different-Phenotype (%) (Fibroblast; [3]): 1% and 0%
Population Mitotic Cells (%) (Fibroblast; [3]): 44% and 48%
Population Normal (%) (Fibroblast; [3]): 99% and 97%
Population Pyknosed Nuclei (%) (Fibroblast; [3]): 16% and 18%
Population Tubulin-Different-Phenotype (%) (Fibroblast; [3]): 31% and 37%
Total Cell Count (Fibroblast; [3]): 112 and 150
